Source: PubChem (The Scripps Research Institute Molecular Screening Center)
Most compounds without a hit are left out; they make up all but 2.2% or so of the library.
M5 PAM = CHRM5 positive allosteric modulation | 0.3% of 360,000 active | activation, % at 3 µM | CHO-K1 hM5, Fluo-8 calcium, ACh EC20 PAM; 0% = ACh EC20, 100% = ACh EC100;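 active = activation above the run cutoff, the mean activation of all test compounds plus 3 SD, cut at about 18% in these data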
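system = human M5 receptor in CHO-K1 cells | reagent = EC20 acetylcholine as agonist stimulus | compound dosing = single-point, 3 µM nominal | incubation = Fluo-8 loading 80 min at 37 °C plus 30 min room temperature | detection = Fluo-8 calcium dye fluorescence, kinetic read | benchmarks = low control EC20 acetylcholine (0%), high control EC100 acetylcholine (100%)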
M1 PAM = positive allosteric modulators of human M1 muscarinic receptor; CHO-K1 hM1, Fluo-8 calcium fluorescence, ACh EC20; 0% = ACh EC20, 100% = maximal ACh; 0.088% of 360,000 active; AID 588819; activation, % at 3 µM; P11229; in the data active = activation above about 19%, passing the limit was not always enough
Target sequence (P11229 whole entry, looked up): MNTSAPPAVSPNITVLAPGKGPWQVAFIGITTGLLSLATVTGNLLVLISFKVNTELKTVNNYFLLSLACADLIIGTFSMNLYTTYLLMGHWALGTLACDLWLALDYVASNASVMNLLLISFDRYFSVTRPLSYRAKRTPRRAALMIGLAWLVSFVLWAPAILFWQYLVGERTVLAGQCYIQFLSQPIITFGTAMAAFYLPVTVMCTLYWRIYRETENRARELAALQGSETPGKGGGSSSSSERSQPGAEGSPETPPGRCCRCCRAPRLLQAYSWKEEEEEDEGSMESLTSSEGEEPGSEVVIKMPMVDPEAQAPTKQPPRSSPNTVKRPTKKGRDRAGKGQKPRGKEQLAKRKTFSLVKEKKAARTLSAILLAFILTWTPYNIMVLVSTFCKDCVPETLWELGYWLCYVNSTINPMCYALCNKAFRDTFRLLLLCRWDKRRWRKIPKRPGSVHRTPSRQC
CHRM5 agonist = agonists of human muscarinic M5 receptor (CHRM5); activation, % at 3 µM; CHO-K1 hM5 cells, Fluo-8 calcium fluorescence; 0% DMSO wells, 100% maximal acetylcholine response; AID 624037; P08912; 0.19% of 360,000 active;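 active = activation above the run's mean over test compounds plus 3 SD, cut at about 23% in these data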;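 note: signal is peak over basal fluorescence ratio across the kinetic read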
M5 antag = antagonists of human muscarinic M5 receptor (CHRM5); P08912; CHO-hM5 cells, Fluo-8 calcium fluorescence, ACh EC80; inhibition, % at 3 µM; 0.59% of 360,000 active; AID 624040;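 active = inhibition above a per-plate cutoff, the mean of that plate's test compounds plus 3 SD, cut at about 27% in these data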
CHRM1 antagonist = blocks human M1 muscarinic receptor; 1.3% of 360,000 active; inhibition, % at 3 µM; CHO-K1 hM1, Fluo-8 calcium fluorescence, ACh EC80 antagonist; P11229;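 active = percent inhibition above its own plate's cutoff, namely the mean of that plate's compound wells plus 3 SD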;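 note: peak over basal fluorescence ratio during 140 s after agonist addition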
CHRM1 agonist = agonists of human M1 muscarinic receptor; 0.33% of 360,000 active; CHO-K1 hM1, Fluo-8 calcium fluorescence, agonist mode; 0% DMSO, 100% acetylcholine EC100; activation, % at 3 µM; P11229;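 active = activation above the run's mean compound activation plus 3 SD, cut at about 16% in these data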;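 note: peak over basal fluorescence ratio within a 140 s kinetic read after compound addition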
A number is an active result; i = inactive.

SMILES | M5 PAM | M1 PAM | CHRM5 agonist | M5 antag | CHRM1 antagonist | CHRM1 agonist
Cc1ccccc1Nc1nnc(SCc2cc([N+](=O)[O-])cc3c2OCOC3)s1 | i | i | i | i | 41 | i
CC(=O)OCc1c(C(F)(F)F)nn(C)c1Oc1cccc(C(F)(F)F)c1 | i | i | i | i | i | i
COc1cccc(C2CC(c3cccs3)=NN2S(C)(=O)=O)c1 (configuration not stated) | i | i | i | i | i | i
Cc1onc(C(=O)NC2CCCCC2)c1[N+](=O)[O-] | i | i | i | i | i | i
c1ccc(C[C@H]2CNCCN2CC2CCCCC2)cc1 | i | i | i | i | i | i
CC1=CC2=NC(=O)/C(=C/c3coc4ccc(Cl)cc4c3=O)C(=N)N2O1 | i | i | 83 | 41 | i | 29
O=C(N/N=C/c1ccccc1[N+](=O)[O-])c1ccncc1 | i | 26 | i | i | i | i
S=c1[nH]nc(CCc2ccccc2)n1Cc1ccccc1 | i | i | i | i | i | i
COc1ccc(CC(=O)Nc2nnc(C(C)C)s2)cc1OC | i | i | i | i | i | i
O=C(CSc1nc(O)cc(=O)[nH]1)N1CCOCC1 | i | i | i | i | i | i
CN(C)CCC(=O)N1c2ccccc2Sc2ccc(Cl)cc21 | i | i | i | 100 | 99 | i
CN(C(=S)Nc1ccc(Oc2ccccc2)cc1)C1CCCCC1 | i | i | i | i | 39 | i
C[C@H](CO)N1C[C@H](C)[C@@H](CN(C)S(C)(=O)=O)Oc2ccc(NC(=O)Nc3ccccc3)cc2C1=O | 21.8 | i | i | i | i | i
CC(=O)OCC(=O)[C@@]1(O)CC[C@H]2[C@@H]3CCC4=CC(=O)C=C[C@]4(C)[C@@]3(Cl)[C@@H](Cl)C[C@@]21C | i | i | 43 | i | i | 37
CCOc1ccc(C(=O)Nc2ncccc2Cl)cc1 | i | i | i | i | i | i
Cc1ccc2c(c1)NC(=O)C(CC(=O)Nc1ccc(CN3CCC(C)CC3)cc1)O2 (configuration not stated) | i | i | i | 71.1 | 101.0 | i
COc1cnc(-c2ccccn2)nc1Sc1ccc(F)cc1 | i | i | i | i | i | i
Cc1nn(Cc2ccc(Cl)c(Cl)c2)c(C)c1NC(=O)c1cc(CC(C)C)on1 | i | i | i | i | 29 | i
CCN(CC)CCNC(=O)c1ccc(NC(=O)c2ccc(S(=O)(=O)N3CCCCCC3)cc2)cc1 | i | i | i | i | i | i
Cc1ccn(CCC(=O)N2CCCC(N3CCN(c4ccccc4C)CC3)C2)n1 (configuration not stated) | i | i | i | i | i | 49.0
N=c1sc2ccccc2n1-c1ccccc1 | i | i | i | 27 | i | i
CC(=O)c1cnc(N2CCCCC2)nc1C | 18.2 | i | i | i | i | i
Cc1ccc(S(=O)(=O)O/N=C2\CCCc3ccccc32)cc1 | i | i | i | i | i | i
COc1ccc(CN2CCNC(=O)C2CC(=O)NCC(C)(C)N2CCOCC2)cc1C (configuration not stated) | i | i | i | i | i | i
COc1ccc(C)cc1NC(=O)CNc1ccccc1CN(C)C1CCCCC1 | i | i | i | i | 50.8 | i
SMILES | M5 PAM | M1 PAM | CHRM5 agonist | M5 antag | CHRM1 antagonist | CHRM1 agonist
O=C(NCC(c1ccco1)N1CCCC1)c1sc2cc(F)ccc2c1Cl (configuration not stated) | i | i | i | i | i | i
C[C@H](CO)N1C[C@H](C)[C@@H](CN(C)S(=O)(=O)c2cccs2)Oc2ccc(NC(=O)Cn3cnnn3)cc2C1=O | i | i | i | i | 26.2 | i
CCn1c(C)nc2cc(C(=O)OC(C(F)(F)C(F)F)C(F)(F)C(F)F)ccc21 | i | i | i | 39 | 29 | i
O=C(CSc1ccc2ccccc2n1)NCCC1=CCCCC1 | i | i | i | 30.5 | i | i
OCC1CCCN(c2nc(CN3CCCCC3)nc3scc(-c4ccccc4)c23)C1 (configuration not stated) | i | i | i | i | i | i
CC(=O)Nc1ccc(CN2CCN(CCC(C)C)C(CCO)C2)cc1 (configuration not stated) | i | i | i | i | i | i
CCC(C)(C)NC(=O)C(c1ccco1)N(C(=O)CNC(=O)c1cccs1)c1cccnc1 (configuration not stated) | 29.0 | i | i | 28.8 | i | i
O=C(c1ccc(=O)oc1)N1CCN(C(c2ccccc2)c2ccccc2)CC1 | i | i | i | 35.6 | 77.1 | i
O=C(CCl)Nc1cn(-c2ccccc2)nc1-c1ccccc1 | i | i | i | i | i | i
CCOc1ccc(-c2c(C(=O)N/N=C/c3ccc(OC(C)C)cc3)nnn2-c2nonc2N)cc1 | i | i | i | i | i | 21
CCC1CCCCN1CCNS(=O)(=O)c1ccc2c(c1)oc(=O)n2C (configuration not stated) | i | i | i | i | 50.4 | i
Cc1c(C(=O)c2ccc(Cl)cc2[N+](=O)[O-])c2ccccn2c1CCC#N | 19.3 | i | i | i | i | i
Cc1ccsc1C(=O)N1CCN(C(=O)c2ccco2)CC1 | i | i | i | i | i | i
O=[N+]([O-])c1ccccc1C=NNc1ccccc1 | i | i | i | i | i | i
CC(C)[C@H](NC(=O)c1ccccc1)C(=O)OCC(=O)c1c(N)n(C)c(=O)n(C)c1=O | i | i | i | i | 29.4 | i
OCCC1CN(Cc2cnc(-c3ccccc3)s2)CCN1C1CCCCC1 (configuration not stated) | i | i | i | i | i | i
CCOC(=O)N1CCC(NCCNC(=O)c2ccccc2)CC1 | i | i | i | i | 48 | 53
COc1cc(CNCCN(C)C)c(Br)cc1OC1CCCC1 | i | i | i | i | i | i
CC(C)C(NC(=O)c1c(F)cccc1F)C(=O)N1CCN(S(=O)(=O)c2ccc(F)cc2)CC1 (configuration not stated) | i | i | i | i | i | i
